Assay results reported in ChEMBL document CHEMBL5705905, “Pharmacological targeting of kinases MST1 and MST2 augments tissue repair and regeneration” (Sci Transl Med, 2016).

Tests used:
[1] = tested on: Epidermal growth factor receptor (Homo sapiens), P00533 [UNDEFINED MUTATION]; assay: Inhibition of EGFR L747-S752del/P753S mutant (unknown origin) assessed as remaining activity at 1 uM by Kinome scan method relative to control
[2] = molecular target: Receptor tyrosine-protein kinase erbB-3 (Homo sapiens) (UniProt P21860); assay: Inhibition of ERBB3 (unknown origin) assessed as remaining activity at 1 uM by Kinome scan method relative to control
[3] = molecular target: Mitogen-activated protein kinase 3 (Homo sapiens) (UniProt P27361); assay: Inhibition of ERK1 (unknown origin) assessed as remaining activity at 1 uM by Kinome scan method relative to control
[4] = tested on: Receptor-type tyrosine-protein kinase FLT3 (Homo sapiens), P36888 [N841I]; assay: Inhibition of FLT3 N841I mutant (unknown origin) assessed as remaining activity at 1 uM by Kinome scan method relative to control
[5] = molecular target: Mitogen-activated protein kinase 9 (Homo sapiens) (UniProt P45984); assay: Inhibition of JNK2 (unknown origin) assessed as remaining activity at 1 uM by Kinome scan method relative to control
[6] = molecular target: Tyrosine-protein kinase Lyn (Homo sapiens) (UniProt P07948); assay: Inhibition of LYN (unknown origin) assessed as remaining activity at 1 uM by Kinome scan method relative to control
[7] = tested on: Hepatocyte growth factor receptor (Homo sapiens), P08581 [Y1235D]; assay: Inhibition of MET Y1235D mutant (unknown origin) assessed as remaining activity at 1 uM by Kinome scan method relative to control
[8] = molecular target: Serine/threonine-protein kinase PAK 3 (Homo sapiens) (UniProt O75914); assay: Inhibition of PAK3 (unknown origin) assessed as remaining activity at 1 uM by Kinome scan method relative to control
[9] = molecular target: Phosphorylase b kinase gamma catalytic chain, skeletal muscle/heart isoform (Homo sapiens) (UniProt Q16816); assay: Inhibition of PHKG1 (unknown origin) assessed as remaining activity at 1 uM by Kinome scan method relative to control
[10] = tested on: Phosphatidylinositol 4,5-bisphosphate 3-kinase catalytic subunit alpha isoform (Homo sapiens), P42336 [I800L]; assay: Inhibition of PIK3CA I800L mutant (unknown origin) assessed as remaining activity at 1 uM by Kinome scan method relative to control
[11] = molecular target: Phosphatidylinositol 5-phosphate 4-kinase type-2 gamma (Homo sapiens) (UniProt Q8TBX8); assay: Inhibition of PIP5K2C (unknown origin) assessed as remaining activity at 1 uM by Kinome scan method relative to control
[12] = molecular target: Serine/threonine-protein kinase N2 (Homo sapiens) (UniProt Q16513); assay: Inhibition of PKN2 (unknown origin) assessed as remaining activity at 1 uM by Kinome scan method relative to control
[13] = molecular target: Serine/threonine-protein kinase PLK1 (Homo sapiens) (UniProt P53350); assay: Inhibition of PLK1 (unknown origin) assessed as remaining activity at 1 uM by Kinome scan method relative to control
[14] = molecular target: Protein kinase C epsilon type (Homo sapiens) (UniProt Q02156); assay: Inhibition of PRKCE (unknown origin) assessed as remaining activity at 1 uM by Kinome scan method relative to control
[15] = molecular target: Ribosomal protein S6 kinase alpha-3 (Homo sapiens) (UniProt P51812); assay: Inhibition of C-terminal kinase domain RSK2 (unknown origin) assessed as remaining activity at 1 uM by Kinome scan method relative to control
Outline: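 Active-site-dependent competition-binding (KINOMEscan) panel of 468 kinases, test compound at 1 μM (from a 10 mM DMSO stock). Read-out is ctrl% = (test signal − positive control signal)/(negative control signal − positive control signal) × 100. DMSO is the negative control (100%) and a control compound is the positive control (0%). Lower ctrl% means tighter binding.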

[16] = molecular target: STE20/SPS1-related proline-alanine-rich protein kinase (Homo sapiens) (UniProt Q9UEW8); assay: Inhibition of STK39 (unknown origin) assessed as remaining activity at 1 uM by Kinome scan method relative to control
[17] = molecular target: Angiopoietin-1 receptor (Homo sapiens) (UniProt Q02763); assay: Inhibition of TIE2 (unknown origin) assessed as remaining activity at 1 uM by Kinome scan method relative to control
[18] = molecular target: Activated CDC42 kinase 1 (Homo sapiens) (UniProt Q07912); assay: Inhibition of TNK2 (unknown origin) assessed as remaining activity at 1 uM by Kinome scan method relative to control
[19] = molecular target: Transient receptor potential cation channel subfamily M member 6 (Homo sapiens) (UniProt Q9BX84); assay: Inhibition of TRPM6 (unknown origin) assessed as remaining activity at 1 uM by Kinome scan method relative to control
[20] = molecular target: Testis-specific serine/threonine-protein kinase 1 (Homo sapiens) (UniProt Q9BXA7); assay: Inhibition of TSSK1B (unknown origin) assessed as remaining activity at 1 uM by Kinome scan method relative to control
[21] = molecular target: T1, Serine/threonine-protein kinase 3 (Homo sapiens, UniProt Q13188); assay: Inhibition of recombinant His-tagged full-length MST2 (unknown origin) expressing in Escherichia coli assessed as GST-tagged MOB1a phosphorylation level incubated for 30 mins by immunoblot analysis
T1 sequence (Q13188 whole entry): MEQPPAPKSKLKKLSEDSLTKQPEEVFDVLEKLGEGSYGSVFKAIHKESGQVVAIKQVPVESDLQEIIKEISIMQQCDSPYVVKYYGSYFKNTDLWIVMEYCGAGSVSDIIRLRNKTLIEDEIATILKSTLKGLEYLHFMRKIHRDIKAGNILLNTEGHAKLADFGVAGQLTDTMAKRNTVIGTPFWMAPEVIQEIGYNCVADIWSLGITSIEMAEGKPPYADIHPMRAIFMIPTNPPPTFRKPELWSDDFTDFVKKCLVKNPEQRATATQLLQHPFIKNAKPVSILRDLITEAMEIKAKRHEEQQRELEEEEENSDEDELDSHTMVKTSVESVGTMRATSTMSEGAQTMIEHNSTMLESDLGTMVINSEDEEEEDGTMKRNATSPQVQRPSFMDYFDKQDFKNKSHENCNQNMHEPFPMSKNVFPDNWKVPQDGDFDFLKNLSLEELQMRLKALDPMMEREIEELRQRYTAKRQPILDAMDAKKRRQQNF

Mus musculus = assay: Protection against APAP induced liver injury in mouse assessed as increase in survival rate at 1 mg/kg, ip administered at 2.5 hrs […]; format: functional
Outline: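 Wild-type mice given oral APAP 400 mg/kg, then i.p. vehicle, NAC 250 mg/kg, 1 mg/kg test agent, or NAC plus test agent at 1.5 or 2.5 h. Mortality was tracked with n = 10–11 per group, Mantel-Cox test. Separately, TUNEL was done on liver after 200 mg/kg APAP with treatment at 2.5 h.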

[22] = molecular target: T1, Serine/threonine-protein kinase 3

Chain of Phosphatidylinositol 4,5-bisphosphate 3-kinase catalytic subunit alpha isoform (Homo sapiens), P42336 [I800L] (P42336 whole entry I800L, canonical isoform): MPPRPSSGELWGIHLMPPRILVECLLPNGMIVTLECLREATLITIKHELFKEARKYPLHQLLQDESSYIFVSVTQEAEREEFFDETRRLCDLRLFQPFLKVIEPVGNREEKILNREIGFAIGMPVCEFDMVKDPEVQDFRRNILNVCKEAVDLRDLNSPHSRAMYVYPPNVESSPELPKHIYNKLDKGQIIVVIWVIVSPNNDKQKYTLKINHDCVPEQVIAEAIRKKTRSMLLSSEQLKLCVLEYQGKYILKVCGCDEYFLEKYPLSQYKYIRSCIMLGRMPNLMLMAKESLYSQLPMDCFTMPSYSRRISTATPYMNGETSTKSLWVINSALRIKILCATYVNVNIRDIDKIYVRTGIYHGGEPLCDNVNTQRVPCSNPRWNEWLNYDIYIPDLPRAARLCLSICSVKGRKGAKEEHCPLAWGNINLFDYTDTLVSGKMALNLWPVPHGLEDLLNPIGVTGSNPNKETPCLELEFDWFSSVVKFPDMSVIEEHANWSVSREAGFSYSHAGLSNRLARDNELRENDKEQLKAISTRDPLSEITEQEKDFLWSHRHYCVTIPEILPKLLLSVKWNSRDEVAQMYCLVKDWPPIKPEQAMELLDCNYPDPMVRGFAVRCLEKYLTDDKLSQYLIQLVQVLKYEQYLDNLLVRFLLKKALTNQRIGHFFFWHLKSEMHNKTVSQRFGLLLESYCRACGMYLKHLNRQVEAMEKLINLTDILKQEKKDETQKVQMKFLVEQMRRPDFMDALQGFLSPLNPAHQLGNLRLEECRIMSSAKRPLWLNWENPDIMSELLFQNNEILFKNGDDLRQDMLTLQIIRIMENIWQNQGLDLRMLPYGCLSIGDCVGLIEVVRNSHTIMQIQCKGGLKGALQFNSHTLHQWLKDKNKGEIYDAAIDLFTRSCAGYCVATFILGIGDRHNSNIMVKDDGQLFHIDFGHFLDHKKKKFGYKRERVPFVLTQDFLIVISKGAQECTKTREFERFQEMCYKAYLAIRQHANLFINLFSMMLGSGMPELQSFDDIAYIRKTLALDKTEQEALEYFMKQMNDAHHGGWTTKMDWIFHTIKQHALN
Chain of Phosphorylase b kinase gamma catalytic chain, skeletal muscle/heart isoform (Homo sapiens) (Q16816 whole entry, looked up, canonical isoform): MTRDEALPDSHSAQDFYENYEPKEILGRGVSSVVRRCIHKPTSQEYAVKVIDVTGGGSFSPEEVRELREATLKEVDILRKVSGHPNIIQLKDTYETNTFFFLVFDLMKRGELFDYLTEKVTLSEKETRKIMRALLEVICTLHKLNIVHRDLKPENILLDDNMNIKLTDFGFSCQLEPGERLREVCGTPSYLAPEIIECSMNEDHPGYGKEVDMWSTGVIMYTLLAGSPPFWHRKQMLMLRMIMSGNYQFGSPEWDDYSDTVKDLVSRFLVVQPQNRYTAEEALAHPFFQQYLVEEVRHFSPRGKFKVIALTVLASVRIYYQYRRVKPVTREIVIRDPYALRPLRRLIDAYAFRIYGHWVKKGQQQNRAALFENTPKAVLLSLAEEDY
Chain of Mitogen-activated protein kinase 3 (Homo sapiens) (P27361 whole entry): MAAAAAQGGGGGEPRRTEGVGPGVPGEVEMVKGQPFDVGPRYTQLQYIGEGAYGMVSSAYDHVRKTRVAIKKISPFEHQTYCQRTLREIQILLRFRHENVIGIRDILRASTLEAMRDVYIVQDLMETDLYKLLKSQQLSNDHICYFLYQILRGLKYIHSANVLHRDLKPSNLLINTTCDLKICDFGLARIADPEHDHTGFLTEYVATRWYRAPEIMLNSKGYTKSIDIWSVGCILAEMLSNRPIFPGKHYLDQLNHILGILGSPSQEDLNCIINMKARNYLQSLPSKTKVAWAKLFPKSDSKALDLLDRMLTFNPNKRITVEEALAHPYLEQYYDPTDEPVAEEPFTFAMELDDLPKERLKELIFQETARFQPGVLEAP
Chain of Protein kinase C epsilon type (Homo sapiens) (Q02156 whole entry, the tested form may be a part): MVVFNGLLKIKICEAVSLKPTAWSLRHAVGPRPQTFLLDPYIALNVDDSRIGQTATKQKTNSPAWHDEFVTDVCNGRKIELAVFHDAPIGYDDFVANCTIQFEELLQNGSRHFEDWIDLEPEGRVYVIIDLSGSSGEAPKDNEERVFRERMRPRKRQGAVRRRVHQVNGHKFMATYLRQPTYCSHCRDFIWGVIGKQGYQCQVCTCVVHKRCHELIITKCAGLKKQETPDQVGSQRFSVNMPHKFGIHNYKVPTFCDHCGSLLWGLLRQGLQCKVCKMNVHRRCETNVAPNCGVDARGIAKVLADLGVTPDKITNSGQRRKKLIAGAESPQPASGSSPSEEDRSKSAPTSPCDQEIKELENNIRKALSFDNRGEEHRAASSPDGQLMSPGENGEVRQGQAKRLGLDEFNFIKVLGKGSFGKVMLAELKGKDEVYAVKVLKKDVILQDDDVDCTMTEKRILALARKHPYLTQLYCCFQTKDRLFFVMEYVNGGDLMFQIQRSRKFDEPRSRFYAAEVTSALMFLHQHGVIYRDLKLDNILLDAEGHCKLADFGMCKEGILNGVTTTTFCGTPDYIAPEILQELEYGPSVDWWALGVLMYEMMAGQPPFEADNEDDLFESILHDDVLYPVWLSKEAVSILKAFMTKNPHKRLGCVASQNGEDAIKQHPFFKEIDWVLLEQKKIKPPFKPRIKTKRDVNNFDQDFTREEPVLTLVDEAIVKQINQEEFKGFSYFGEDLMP
Chain of Phosphatidylinositol 5-phosphate 4-kinase type-2 gamma (Homo sapiens) (Q8TBX8 whole entry): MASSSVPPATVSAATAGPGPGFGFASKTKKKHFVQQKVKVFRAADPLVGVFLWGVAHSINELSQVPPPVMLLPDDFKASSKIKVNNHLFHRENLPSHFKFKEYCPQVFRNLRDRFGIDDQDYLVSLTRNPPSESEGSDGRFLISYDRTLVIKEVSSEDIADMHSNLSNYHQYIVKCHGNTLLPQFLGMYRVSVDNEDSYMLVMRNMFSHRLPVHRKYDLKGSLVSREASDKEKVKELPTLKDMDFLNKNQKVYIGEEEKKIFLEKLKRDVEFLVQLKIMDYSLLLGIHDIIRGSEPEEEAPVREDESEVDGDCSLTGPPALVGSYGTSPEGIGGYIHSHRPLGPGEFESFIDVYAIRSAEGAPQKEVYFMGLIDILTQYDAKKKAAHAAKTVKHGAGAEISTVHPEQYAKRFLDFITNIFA
Chain of Ribosomal protein S6 kinase alpha-3 (Homo sapiens) (P51812 whole entry, the tested form may be a part): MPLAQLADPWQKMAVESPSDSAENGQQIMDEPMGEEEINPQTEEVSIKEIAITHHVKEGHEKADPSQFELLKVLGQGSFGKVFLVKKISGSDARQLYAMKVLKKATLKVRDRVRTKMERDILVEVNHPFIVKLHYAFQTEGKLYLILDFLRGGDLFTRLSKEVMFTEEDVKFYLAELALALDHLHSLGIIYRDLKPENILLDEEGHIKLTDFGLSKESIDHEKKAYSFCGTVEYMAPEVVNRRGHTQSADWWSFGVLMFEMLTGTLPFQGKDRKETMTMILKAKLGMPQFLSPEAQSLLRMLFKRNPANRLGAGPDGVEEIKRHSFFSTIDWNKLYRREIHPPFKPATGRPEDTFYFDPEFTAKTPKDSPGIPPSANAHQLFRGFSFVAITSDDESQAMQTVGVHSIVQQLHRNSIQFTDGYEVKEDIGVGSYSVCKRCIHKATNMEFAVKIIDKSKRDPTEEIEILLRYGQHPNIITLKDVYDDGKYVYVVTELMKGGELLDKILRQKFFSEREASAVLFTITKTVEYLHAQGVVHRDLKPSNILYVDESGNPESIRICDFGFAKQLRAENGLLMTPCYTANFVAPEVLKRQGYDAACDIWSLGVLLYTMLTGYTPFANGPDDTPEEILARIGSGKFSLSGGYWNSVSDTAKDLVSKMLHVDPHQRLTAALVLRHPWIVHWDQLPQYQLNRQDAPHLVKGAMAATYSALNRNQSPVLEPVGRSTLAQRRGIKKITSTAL
Chain of Tyrosine-protein kinase Lyn (Homo sapiens) (P07948 2-512 limits assumed): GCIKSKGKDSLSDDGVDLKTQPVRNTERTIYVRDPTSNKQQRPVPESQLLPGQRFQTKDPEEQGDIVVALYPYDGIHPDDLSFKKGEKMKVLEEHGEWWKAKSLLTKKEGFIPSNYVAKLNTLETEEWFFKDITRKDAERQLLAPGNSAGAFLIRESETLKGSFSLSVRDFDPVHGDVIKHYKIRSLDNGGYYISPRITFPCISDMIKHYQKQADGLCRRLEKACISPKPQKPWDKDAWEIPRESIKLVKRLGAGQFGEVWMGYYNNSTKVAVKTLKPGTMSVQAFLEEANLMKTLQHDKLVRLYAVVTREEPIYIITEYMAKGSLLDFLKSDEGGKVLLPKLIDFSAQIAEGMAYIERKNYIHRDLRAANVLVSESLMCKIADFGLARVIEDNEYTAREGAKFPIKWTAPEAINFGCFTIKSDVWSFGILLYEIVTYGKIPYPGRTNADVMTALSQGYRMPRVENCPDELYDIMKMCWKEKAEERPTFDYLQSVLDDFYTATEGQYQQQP
Chain of Testis-specific serine/threonine-protein kinase 1 (Homo sapiens) (Q9BXA7 whole entry): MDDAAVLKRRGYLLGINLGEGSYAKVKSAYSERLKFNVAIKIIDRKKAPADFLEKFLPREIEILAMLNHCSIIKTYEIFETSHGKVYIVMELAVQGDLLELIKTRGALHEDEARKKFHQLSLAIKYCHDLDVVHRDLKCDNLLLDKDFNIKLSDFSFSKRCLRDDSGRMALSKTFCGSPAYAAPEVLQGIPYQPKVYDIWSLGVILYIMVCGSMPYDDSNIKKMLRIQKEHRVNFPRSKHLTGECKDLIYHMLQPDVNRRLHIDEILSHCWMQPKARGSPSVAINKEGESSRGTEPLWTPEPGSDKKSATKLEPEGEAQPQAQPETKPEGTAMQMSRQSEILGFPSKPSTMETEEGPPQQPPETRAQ

`CN1C(=O)c2sccc2N(C)c2nc(Nc3ccc(S(N)(=O)=O)cc3)ncc21` showed an Activity [1] of 73%, an Activity [2] of 98% and an Activity [3] of 100%. The Activity [4] was 39%, the Activity [5] was 82% and the Activity [6] was 100%. The Activity [7] was 83%, the Activity [8] was 100% and the Activity [9] was 100%. For the same compound, the Activity [10] was 23%, the Activity [11] was 8% and the Activity [12] was 94%. The Activity [13] was 70%, the Activity [14] was 98% and the Activity [15] was 66%. The Activity [16] was 86%, the Activity [17] was 74% and the Activity [18] was 95%. It also gave an Activity [19] of 94%, an Activity [20] of 100% and an IC50 [21] of 38.2 nM. For the same compound, the Activity (Mus musculus) was roughly 40% and the IC50 [22] was 38.8 nM.
